Results from ChEMBL document CHEMBL1681705, “Optimisation of ITK inhibitors through successive iterative design cycles” (Bioorg Med Chem Lett, 2011).

Experiments:
[1] = target: Protein kinase C theta type (Homo sapiens) (UniProt Q04759); experiment: Inhibition of PKCtheta at 1 uM; values are per cent of control
[2] = target: T1, Ephrin type-A receptor 8 (Homo sapiens) (UniProt P29322); experiment: Inhibition of EphA8 at 1 uM; values are per cent of control
T1 sequence (whole entry): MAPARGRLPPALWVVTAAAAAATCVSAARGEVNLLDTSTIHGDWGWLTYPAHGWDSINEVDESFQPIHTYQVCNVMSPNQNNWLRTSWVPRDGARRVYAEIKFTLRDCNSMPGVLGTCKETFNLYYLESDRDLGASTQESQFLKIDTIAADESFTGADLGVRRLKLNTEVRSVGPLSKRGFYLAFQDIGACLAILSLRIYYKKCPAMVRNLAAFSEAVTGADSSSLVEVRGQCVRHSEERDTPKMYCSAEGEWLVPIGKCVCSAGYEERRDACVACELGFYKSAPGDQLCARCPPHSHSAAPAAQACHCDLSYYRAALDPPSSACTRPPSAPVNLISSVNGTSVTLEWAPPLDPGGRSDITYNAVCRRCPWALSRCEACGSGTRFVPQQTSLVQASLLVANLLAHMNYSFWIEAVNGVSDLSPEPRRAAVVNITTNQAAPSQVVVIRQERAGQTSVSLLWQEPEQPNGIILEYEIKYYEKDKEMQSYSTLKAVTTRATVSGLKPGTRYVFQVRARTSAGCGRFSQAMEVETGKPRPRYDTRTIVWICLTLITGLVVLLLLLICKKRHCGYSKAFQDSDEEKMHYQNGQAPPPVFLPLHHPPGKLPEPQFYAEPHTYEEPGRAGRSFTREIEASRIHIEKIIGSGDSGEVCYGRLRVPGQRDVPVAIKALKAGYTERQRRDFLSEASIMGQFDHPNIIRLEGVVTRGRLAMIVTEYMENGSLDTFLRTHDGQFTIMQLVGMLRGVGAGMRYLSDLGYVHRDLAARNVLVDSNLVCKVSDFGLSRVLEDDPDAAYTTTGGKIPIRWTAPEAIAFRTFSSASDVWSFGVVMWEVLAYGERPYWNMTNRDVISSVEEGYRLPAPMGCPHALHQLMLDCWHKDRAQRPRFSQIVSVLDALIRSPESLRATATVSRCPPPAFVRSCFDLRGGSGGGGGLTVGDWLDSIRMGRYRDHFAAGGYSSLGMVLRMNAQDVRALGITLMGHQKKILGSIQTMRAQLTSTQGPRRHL

[3] = target: RAF proto-oncogene serine/threonine-protein kinase (Homo sapiens) (UniProt P04049); experiment: Inhibition of c-RAF at 0.1 uM; values are per cent of control
[4] = target: LIM domain kinase 1 (Homo sapiens) (UniProt P53667); experiment: Inhibition of LIMK1 at 1 uM; values are per cent of control
[5] = target: T2, Interleukin-1 receptor-associated kinase 4 (Homo sapiens) (UniProt Q9NWZ3); experiment: Inhibition of IRAK4 at 1 uM
T2 sequence (whole entry): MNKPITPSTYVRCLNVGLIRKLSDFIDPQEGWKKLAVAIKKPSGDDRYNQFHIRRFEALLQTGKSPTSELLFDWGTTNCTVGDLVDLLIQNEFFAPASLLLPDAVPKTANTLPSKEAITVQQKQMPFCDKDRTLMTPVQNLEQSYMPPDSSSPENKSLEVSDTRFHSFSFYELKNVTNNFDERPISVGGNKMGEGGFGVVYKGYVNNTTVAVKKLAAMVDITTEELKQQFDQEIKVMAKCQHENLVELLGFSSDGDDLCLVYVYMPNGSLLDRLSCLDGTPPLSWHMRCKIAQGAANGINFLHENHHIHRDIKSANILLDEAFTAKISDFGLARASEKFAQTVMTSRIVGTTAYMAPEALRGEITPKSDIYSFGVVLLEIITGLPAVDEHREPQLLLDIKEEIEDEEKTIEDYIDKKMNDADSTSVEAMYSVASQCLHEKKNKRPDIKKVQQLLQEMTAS
In short: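 Single-point profiling in a panel of 108 kinases. Each selected inhibitor was tested at two concentrations, 0.1 and 1.0 micromolar. Values are reported as inhibition at each concentration.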

[6] = target: Ribosomal protein S6 kinase beta-1 (Homo sapiens) (UniProt P23443); experiment: Inhibition of p70S6K at 0.1 uM; values are per cent of control
[7] = target: Ephrin type-A receptor 5 (Homo sapiens) (UniProt P54756); experiment: Inhibition of EphA5 at 0.1 uM; values are per cent of control
[8] = target: LIM domain kinase 1 (Homo sapiens) (UniProt P53667); experiment: Inhibition of LIMK1 at 0.1 uM; values are per cent of control

Sequence of LIM domain kinase 1 (Homo sapiens) (P53667 whole entry, looked up, the tested form may be a part): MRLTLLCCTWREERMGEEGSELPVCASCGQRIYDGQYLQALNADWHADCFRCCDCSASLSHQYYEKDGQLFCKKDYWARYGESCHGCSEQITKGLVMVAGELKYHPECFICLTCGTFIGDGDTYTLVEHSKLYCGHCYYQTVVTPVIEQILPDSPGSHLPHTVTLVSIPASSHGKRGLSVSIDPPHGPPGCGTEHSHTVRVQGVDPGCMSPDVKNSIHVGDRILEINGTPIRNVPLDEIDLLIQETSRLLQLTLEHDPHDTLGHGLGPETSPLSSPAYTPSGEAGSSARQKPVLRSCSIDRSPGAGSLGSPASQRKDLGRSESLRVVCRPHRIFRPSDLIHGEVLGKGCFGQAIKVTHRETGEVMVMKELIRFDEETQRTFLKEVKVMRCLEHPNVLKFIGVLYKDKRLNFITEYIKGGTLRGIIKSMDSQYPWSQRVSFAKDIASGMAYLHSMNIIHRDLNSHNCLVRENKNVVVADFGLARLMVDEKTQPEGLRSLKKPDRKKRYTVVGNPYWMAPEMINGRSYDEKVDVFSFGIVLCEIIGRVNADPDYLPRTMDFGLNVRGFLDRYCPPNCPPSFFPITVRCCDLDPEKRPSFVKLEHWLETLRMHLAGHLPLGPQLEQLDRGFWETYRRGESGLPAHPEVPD
Sequence of Ribosomal protein S6 kinase beta-1 (Homo sapiens) (P23443 whole entry, looked up): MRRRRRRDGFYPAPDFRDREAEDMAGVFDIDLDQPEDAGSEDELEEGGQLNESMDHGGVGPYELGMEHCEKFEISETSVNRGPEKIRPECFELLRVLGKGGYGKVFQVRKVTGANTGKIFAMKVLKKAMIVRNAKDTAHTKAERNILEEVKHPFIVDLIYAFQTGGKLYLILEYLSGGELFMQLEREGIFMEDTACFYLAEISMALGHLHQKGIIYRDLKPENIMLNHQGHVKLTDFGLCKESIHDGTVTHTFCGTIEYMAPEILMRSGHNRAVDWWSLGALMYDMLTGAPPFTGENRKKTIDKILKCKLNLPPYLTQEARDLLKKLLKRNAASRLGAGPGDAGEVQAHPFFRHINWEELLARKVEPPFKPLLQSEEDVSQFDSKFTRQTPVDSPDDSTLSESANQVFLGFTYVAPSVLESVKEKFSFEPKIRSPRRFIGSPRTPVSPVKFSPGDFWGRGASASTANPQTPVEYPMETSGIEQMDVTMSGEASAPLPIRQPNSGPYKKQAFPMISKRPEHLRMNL
Sequence of RAF proto-oncogene serine/threonine-protein kinase (Homo sapiens) (P04049 whole entry, the tested form may be a part): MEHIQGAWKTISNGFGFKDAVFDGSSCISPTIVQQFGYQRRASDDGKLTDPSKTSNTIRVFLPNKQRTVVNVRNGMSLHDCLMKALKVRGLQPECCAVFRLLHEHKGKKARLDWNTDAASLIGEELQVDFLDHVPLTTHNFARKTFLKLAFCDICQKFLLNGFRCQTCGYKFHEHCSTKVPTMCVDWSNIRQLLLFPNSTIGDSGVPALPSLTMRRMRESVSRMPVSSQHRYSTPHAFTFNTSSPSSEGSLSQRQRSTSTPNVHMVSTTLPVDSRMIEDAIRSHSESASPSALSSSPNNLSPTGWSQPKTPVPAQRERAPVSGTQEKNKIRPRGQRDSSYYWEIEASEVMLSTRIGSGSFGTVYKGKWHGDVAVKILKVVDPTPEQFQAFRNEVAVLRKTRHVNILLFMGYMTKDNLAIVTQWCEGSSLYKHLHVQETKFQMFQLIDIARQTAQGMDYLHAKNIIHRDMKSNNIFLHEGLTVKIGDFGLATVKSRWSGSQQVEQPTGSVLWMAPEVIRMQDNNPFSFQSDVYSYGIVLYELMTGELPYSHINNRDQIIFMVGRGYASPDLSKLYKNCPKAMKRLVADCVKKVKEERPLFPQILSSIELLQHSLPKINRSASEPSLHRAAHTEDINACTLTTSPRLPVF
Sequence of Protein kinase C theta type (Homo sapiens) (Q04759 whole entry, looked up): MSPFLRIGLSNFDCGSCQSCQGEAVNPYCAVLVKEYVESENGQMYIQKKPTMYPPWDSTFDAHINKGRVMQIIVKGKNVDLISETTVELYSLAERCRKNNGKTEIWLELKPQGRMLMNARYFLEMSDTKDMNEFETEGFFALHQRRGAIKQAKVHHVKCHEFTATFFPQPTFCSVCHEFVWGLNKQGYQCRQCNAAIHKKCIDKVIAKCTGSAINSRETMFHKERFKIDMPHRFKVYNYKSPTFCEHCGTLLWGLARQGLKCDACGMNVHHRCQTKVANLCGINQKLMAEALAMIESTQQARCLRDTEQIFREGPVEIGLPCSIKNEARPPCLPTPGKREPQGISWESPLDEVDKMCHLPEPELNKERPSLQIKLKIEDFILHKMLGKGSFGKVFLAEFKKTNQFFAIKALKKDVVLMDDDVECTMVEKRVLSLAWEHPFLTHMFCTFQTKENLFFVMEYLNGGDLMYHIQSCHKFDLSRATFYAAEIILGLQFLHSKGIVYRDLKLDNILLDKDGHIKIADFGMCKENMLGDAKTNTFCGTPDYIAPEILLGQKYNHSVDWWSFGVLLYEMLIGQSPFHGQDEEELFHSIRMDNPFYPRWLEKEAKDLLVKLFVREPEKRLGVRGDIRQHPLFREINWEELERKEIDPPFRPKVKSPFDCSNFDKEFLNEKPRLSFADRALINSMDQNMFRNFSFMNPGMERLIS
Sequence of Ephrin type-A receptor 5 (Homo sapiens) (P54756 whole entry, the tested form may be a part): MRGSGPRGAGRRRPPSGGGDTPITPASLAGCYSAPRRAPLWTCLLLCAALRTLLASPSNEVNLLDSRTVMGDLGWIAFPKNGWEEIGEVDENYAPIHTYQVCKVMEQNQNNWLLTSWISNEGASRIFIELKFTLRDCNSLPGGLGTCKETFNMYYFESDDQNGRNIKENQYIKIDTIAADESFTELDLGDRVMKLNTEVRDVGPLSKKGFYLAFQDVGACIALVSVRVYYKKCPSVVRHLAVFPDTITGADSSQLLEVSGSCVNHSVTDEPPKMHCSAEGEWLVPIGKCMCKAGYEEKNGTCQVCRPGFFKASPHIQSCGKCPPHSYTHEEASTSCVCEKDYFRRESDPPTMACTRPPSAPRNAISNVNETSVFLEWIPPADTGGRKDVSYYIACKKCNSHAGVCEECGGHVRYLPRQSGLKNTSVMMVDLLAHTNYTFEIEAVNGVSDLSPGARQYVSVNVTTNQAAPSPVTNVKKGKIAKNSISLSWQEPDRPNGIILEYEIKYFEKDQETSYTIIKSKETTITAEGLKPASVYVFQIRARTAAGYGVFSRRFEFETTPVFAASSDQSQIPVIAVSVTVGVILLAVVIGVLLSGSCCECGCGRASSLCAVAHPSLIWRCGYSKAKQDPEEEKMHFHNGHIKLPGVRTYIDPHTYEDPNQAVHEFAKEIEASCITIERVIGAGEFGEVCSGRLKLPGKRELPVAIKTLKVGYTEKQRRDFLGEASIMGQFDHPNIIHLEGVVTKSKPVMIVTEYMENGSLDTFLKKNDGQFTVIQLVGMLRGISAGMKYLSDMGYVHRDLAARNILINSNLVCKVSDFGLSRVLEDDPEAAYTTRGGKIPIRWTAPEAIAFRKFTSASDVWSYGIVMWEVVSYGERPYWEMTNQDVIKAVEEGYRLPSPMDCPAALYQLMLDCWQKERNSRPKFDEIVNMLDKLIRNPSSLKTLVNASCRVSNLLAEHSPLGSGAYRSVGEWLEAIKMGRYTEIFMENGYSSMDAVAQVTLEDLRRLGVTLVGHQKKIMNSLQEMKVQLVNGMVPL

| residual activity [1] [%] | residual activity [2] [%] | residual activity [3] [%] | residual activity [4] [%] | inhibition [5] [%] | residual activity [6] [%] | residual activity [7] [%] | residual activity [8] [%] | Structure (SMILES) |
| --- | --- | --- | --- | --- | --- | --- | --- | --- |
| 6 | 58 | 101 | 73 | 3 | 59 | 81 | 98 | Cc1ccc2cc(-c3n[nH]c4ccc(NC5CCN(Cc6ccccc6)CC5)cc34)[nH]c2c1 |
| 23 | 57 | 92 | 4 | 0 | 33 | 86 | 37 | Cc1ccc2cc(-c3n[nH]c4ccc(NC5CCNC5)cc34)[nH]c2c1 (stereo unspecified) |
